Test results as given in ChEMBL document CHEMBL4007460, “17β-Hydroxywithanolides as Sensitizers of Renal Carcinoma Cells to Tumor Necrosis Factor-α Related Apoptosis Inducing Ligand (TRAIL) Mediated Apoptosis: Structure-Activity Relationships” (J Med Chem, 2017).
The source made the active and inactive calls. The rule behind the calls is not given here.

Columns and labels:
[1] = tested on: ACHN; assay: Sensitization of TRAIL-induced apoptosis in human ACHN cells assessed as reduction in cell viability preincubated for 2 hrs followed by addition of TRAIL measured after 18 hrs by MTS assay; format: functional, cell-based
Summary of the method: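 ACHN cells were seeded at 5000/well and rested overnight at 37 °C, in RPMI with 5% FCS, glutamine, NEAA, pyruvate, HEPES and 2-mercaptoethanol. Compound pretreatment ran 2 h, then TRAIL was added to 50 ng/mL for 18 h at 37 °C. Viability was read by MTS (2 h, A490). IC50 values (cell number reduced 50%) came from dose-response curves; triplicates, at least 3 independent experiments, ± SD.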

[2] = Glutathione reactivity in DMSO assessed as formation of MIchael adduct with GSH at pH 7.4 after 24 hrs in presence of NAC by HPLC method
Summary of the method: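 Withanolide (2.12 μM in DMSO, 0.5 mL) mixed with equal volume of 4.24 μM GSH or NAC solution at pH 7.4, 37 °C. Aliquots taken at 0, 0.5, 2, 4, 8, 24 h, stored −80 °C; unreacted withanolide quantified by C18 HPLC (H2O with 40 mM NH4OAc–MeOH gradient, UV 230 nm) using peak area.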

[3] = tested on: ACHN; assay: Cytotoxicity in human ACHN cells assessed as reduce cell number after 48 hrs by MTS assay; format: cell-based
Summary of the method: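 ACHN cells exposed to compound for 48 h at 37 °C; viable cell number by MTS read-out. Triplicate determinations; IC50 (concentration reducing cell number by 50%) from 3 independent experiments, ± SD.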

[4] = tested on: ACHN; assay: Reduction cFLIP level in human ACHN cells at 500 nM after 18 hrs by Western blot analysis; format: functional, cell-based
Summary of the method: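 ACHN cells (RPMI, 5% FBS) plated 1.5×10^6/well, grown overnight at 37 °C, then exposed to compound at 500 nM for 18 h. Lysed in RIPA with protease/phosphatase inhibitors and zVAD-FMK; 20 μg protein per lane immunoblotted with anti-FLIP (7F10); GAPDH as loading control.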

SMILES | IC50 [1] | also measured
CC1=C(C)C(=O)O[C@@H]([C@](C)(O)[C@]2(O)CC[C@@]3(O)[C@@H]4C[C@H]5O[C@]56C(=O)C=CC(=O)[C@]6(C)[C@H]4CC[C@]23C)C1 | > 4 µM | 
CC1=C(C)C(=O)O[C@@H]([C@](C)(O)[C@]2(O)CC[C@@]3(O)[C@@H]4CC=C5[C@H](O)C=CC(=O)[C@]5(C)[C@H]4CC[C@]23C)C1 | 0.284 µM | 
CC(=O)OC[C@]12CC[C@H]3[C@@H](C[C@H]4O[C@]45CC=CC(=O)[C@]35C)[C@]1(O)[C@@H](OC(C)=O)C[C@@]2(O)[C@@](C)(O)[C@H]1CC(C)=C(C)C(=O)O1 | > 4 µM | 
CC(=O)OC[C@]12CC[C@H]3[C@@H](C[C@H]4O[C@]45C[C@@H](n4ccnc4)CC(=O)[C@]35C)[C@]1(O)CC[C@@]2(O)[C@@](C)(O)[C@H]1CC(C)=C(C)C(=O)O1 | 0.164 µM | 
CC(=O)O[C@@H]1C=CC(=O)[C@]2(C)[C@H]3CC[C@]4(C)[C@](O)([C@@](C)(O)[C@H]5CC(C)=C(C)C(=O)O5)CC[C@@]4(O)[C@@H]3C[C@H]3O[C@]132 | 0.09 µM | Activity [2]: Active; Activity [3]: Toxic
CC(=O)OC[C@]12CC[C@H]3[C@@H](C[C@H]4O[C@]45CCCC(=O)[C@]35C)[C@]1(O)CC[C@@]2(O)[C@@](C)(O)[C@H]1CC(C)=C(C)C(=O)O1 | > 4 µM | 
CC(=O)OC[C@]12CC[C@H]3[C@@H](C[C@H]4O[C@]45CC=CC(=O)[C@]35C)[C@]1(O)CC[C@@]2(O)[C@@](C)(O)[C@H]1C[C@]2(C)O[C@]2(C)C(=O)O1 | 1.25 µM | 
CC1=C(C)C(=O)O[C@@H]([C@](C)(O)[C@]2(O)CC[C@@]3(O)[C@@H]4C[C@H]5O[C@]56CCCC(=O)[C@]6(C)[C@H]4CC[C@]23CO)C1 | > 4 µM | 
CC(=O)O[C@H]1C=CC(=O)[C@]2(C)[C@H]3CC[C@]4(C)[C@](O)([C@@](C)(O)[C@H]5CC(C)=C(C)C(=O)O5)CC[C@@]4(O)[C@@H]3C[C@H]3O[C@]132 | 0.076 µM | Activity [2]: Active; Activity [4]: Active; Activity [3]: Toxic
CC(=O)OC[C@]12CC[C@H]3[C@@H](C[C@H]4O[C@]45C[C@@H](N=[N+]=[N-])CC(=O)[C@]35C)[C@]1(O)CC[C@@]2(O)[C@@](C)(O)[C@H]1CC(C)=C(C)C(=O)O1 | 0.251 µM | 
CC(=O)OC[C@]12CC[C@H]3[C@@H](CC=C4C[C@@H](OS(=O)(=O)O)CC(=O)[C@@]43C)[C@]1(O)[C@@H](OC(C)=O)C[C@@]2(O)[C@@](C)(O)[C@H]1CC(C)=C(C)C(=O)O1 | > 4 µM | 
CC1=C(C)C(=O)O[C@@H]([C@](C)(O)[C@]2(O)CC[C@@]3(O)[C@@H]4CC=C5C(=O)C=CC(=O)[C@]5(C)[C@H]4CC[C@]23C)C1 | 0.168 µM | 
CC1=C(C)C(=O)O[C@@H]([C@](C)(O)[C@]2(O)CC[C@@]3(O)[C@@H]4C[C@H]5O[C@]56[C@@H](O)[C@@H](N=[N+]=[N-])CC(=O)[C@]6(C)[C@H]4CC[C@]23C)C1 | 1.8 µM | 
CC1=C(C)C(=O)O[C@@H]([C@](C)(O)[C@]2(O)CC[C@@]3(O)[C@@H]4C[C@H]5O[C@]56[C@@H](O)C=CC(=O)[C@]6(C)[C@H]4CC[C@]23C)C1 | 0.563 µM | Activity [2]: Active; Activity [3]: Toxic
CC(=O)OC[C@]12CC[C@H]3[C@@H](C[C@@H]4O[C@@]45CC=CC(=O)[C@]35C)[C@]1(O)[C@@H](O)C[C@@]2(O)[C@@](C)(O)[C@H]1CC(C)=C(C)C(=O)O1 | 1.65 µM | 
CC1=C(C)C(=O)O[C@@H]([C@](C)(O)[C@]2(O)CC[C@@]3(O)[C@@H]4C[C@H]5O[C@]56[C@@H](OC(=O)n5ccnc5)C=CC(=O)[C@]6(C)[C@H]4CC[C@]23C)C1 | 0.233 µM | 

SMILES | IC50 [1] | also measured
CC(=O)OC[C@]12CC[C@H]3[C@@H](CC=C4CC=CC(=O)[C@@]43C)[C@]1(O)[C@@H](OC(C)=O)C[C@@]2(O)[C@@](C)(O)[C@H]1CC(C)=C(C)C(=O)O1 | > 4 µM | 
CC1=C(C)C(=O)O[C@@H]([C@](C)(O)[C@]2(O)CC[C@@]3(O)[C@@H]4C[C@H]5O[C@]56CC=CC(=O)[C@]6(C)[C@H]4CC[C@]23CO)C1 | 1.95 µM | 
CC(=O)OC[C@]12CC[C@H]3[C@@H](CC=C4CC=CC(=O)[C@@]43C)[C@]1(O)[C@@H](OC(C)=O)C[C@@]2(O)[C@@](C)(O)[C@H]1CC(C)=C(CO[C@@H]2O[C@H](CO)[C@@H](O)[C@H](O)[C@H]2O)C(=O)O1 | > 4 µM | 
CC(=O)OC[C@]12CC[C@H]3[C@@H](CC=C4CC=CC(=O)[C@@]43C)[C@]1(O)[C@@H](OC(C)=O)C[C@@]2(O)[C@@](C)(O)[C@H]1CC(CO[C@@H]2O[C@H](CO)[C@@H](O)[C@H](O)[C@H]2O)=C(C)C(=O)O1 | > 4 µM | 
CC(=O)OC[C@]12CC[C@H]3[C@@H](C[C@@H]4O[C@@]45CC=CC(=O)[C@]35C)[C@]1(O)CC[C@@]2(O)[C@@](C)(O)[C@H]1CC(C)=C(C)C(=O)O1 | > 4 µM | Activity [2]: inactive
CC(=O)OC[C@]12CC[C@H]3[C@@H](CC=C4CC=CC(=O)[C@@]43C)[C@]1(O)CC[C@@]2(O)[C@@](C)(O)[C@H]1CC(C)=C(C)C(=O)O1 | 0.564 µM | 
CC(=O)OC[C@]12CC[C@H]3[C@@H](C[C@H]4O[C@]45CC=CC(=O)[C@]35C)[C@]1(O)[C@@H](O)C[C@@]2(O)[C@@](C)(O)[C@H]1CC(C)=C(C)C(=O)O1 | > 4 µM | 
COC(=O)O[C@H]1C=CC(=O)[C@]2(C)[C@H]3CC[C@]4(C)[C@](O)([C@@](C)(O)[C@H]5CC(C)=C(C)C(=O)O5)CC[C@@]4(O)[C@@H]3C[C@H]3O[C@]132 | 0.111 µM | Activity [2]: Active; Activity [4]: Active; Activity [3]: Toxic
CO[C@H]1CC(=O)[C@]2(C)[C@H]3CC[C@]4(COC(C)=O)[C@](O)([C@@](C)(O)[C@H]5CC(C)=C(C)C(=O)O5)CC[C@@]4(O)[C@@H]3C[C@H]3O[C@]32C1 | > 4 µM | 
CC(=O)OC[C@]12CC[C@H]3[C@@H](CC=C4CC=CC(=O)[C@@]43C)[C@]1(O)[C@@H](OC(C)=O)C[C@@]2(O)[C@@](C)(O)[C@H]1CC(C)=C(CO)C(=O)O1 | > 4 µM | 
CC(=O)OC[C@]12CC[C@H]3[C@@H](CC=C4C[C@@H](OS(=O)(=O)O)CC(=O)[C@@]43C)[C@]1(O)CC[C@@]2(O)[C@@](C)(O)[C@H]1CC(C)=C(C)C(=O)O1 | > 4 µM | 
CC(=O)OCC1=C(C)C(=O)O[C@@H]([C@](C)(O)[C@]2(O)C[C@H](OC(C)=O)[C@@]3(O)[C@@H]4CC=C5CC=CC(=O)[C@]5(C)[C@H]4CC[C@@]32COC(C)=O)C1 | > 4 µM | 
CC(=O)OC[C@]12CC[C@H]3[C@@H](CC=C4CC=CC(=O)[C@@]43C)[C@]1(O)[C@@H](O)C[C@@]2(O)[C@@](C)(O)[C@H]1CC(C)=C(C)C(=O)O1 | > 4 µM | 
CC(=O)OC[C@]12CC[C@H]3[C@@H](CC=C4CC=CC(=O)[C@@]43C)[C@]1(O)[C@@H](OC(C)=O)C[C@@]2(O)[C@@](C)(O)[C@H]1CC(CO)=C(C)C(=O)O1 | > 4 µM | 
CC(=O)OC[C@]12CC[C@H]3[C@@H](C[C@@H]4O[C@@]45CC=CC(=O)[C@]35C)[C@]1(O)[C@@H](OC(C)=O)C[C@@]2(O)[C@@](C)(O)[C@H]1CC(C)=C(C)C(=O)O1 | > 4 µM | 
